Results: the EternaBench riboswitch data

System: MS2 coat protein
Assay: apparent Kd, MS2 coat protein; higher = weaker binding; RNA-MaP array; FMN 200 µM where present
Method in brief: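 Designs were transcribed by stalled E. coli RNA polymerase on Illumina sequencing-chip clusters. They were titrated with SNAP-549-labelled MS2 coat protein from 0.7 or 1.5 nM, doubling to 3 µM, without and then with constant ligand. Buffer: 100 mM Tris-HCl pH 7.5, 80 mM KCl, 4 mM MgCl2, BSA, DTT, yeast tRNA, Tween-20. Green signal was normalised to red-channel RNA signal and control-cluster median Fmax. Apparent Kd is the median of filtered per-cluster binding-curve fits.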

[1] = designed as: OFF switch for flavin mononucleotide, no ligand
[2] = ligand present: flavin mononucleotide, designed as: OFF switch for flavin mononucleotide
[3] = designed as: ON switch for flavin mononucleotide, no ligand
[4] = ligand present: flavin mononucleotide, designed as: ON switch for flavin mononucleotide

Row | Sequence | apparent Kd [1] | apparent Kd [2] | apparent Kd [3] | apparent Kd [4]
1 | CCAUGAACAGGAUAUCUUCCUCCGAACAUGAGGAUCACCCAUGUAACUGUGUAGCAUGACAGAGAAGGGUUUAUGG | 99.5 nM | 56.7 nM |  | 
2 | CCCUAAUAUCGAGGAUAUGUCUAGACACAUGAGGAUCACCCAUGUAUGUGUAUAGAAGGCGAUAUUAACAGCAUGUUACAUCCC |  |  | 46.2 nM | 21.7 nM
3 | GCAGACGUAGUGAGGAUAUGCUCUACCUCGGUAGAGCAGAAGGCACAUGAGGAUCACCCAUGUGGUUCUUCUGC | 28.2 nM | 339 nM |  | 
4 | UCCUUGUCCUGAGGAUAUCCGCGGUUCCCAAAAGGAGAAGGCAGGACAUGAGGAUCACCCAUGUACCCAGAAAACGUGCAGAUU | 9.95 nM | 46.8 nM |  | 
5 | ACUGUCCGAGAGAAGGGAACAUGAGGAUCACCCAUGUUACCUCACCUGGUGACGGAACUCCAAGUUCAGGAUAUCUCGAGCGGU | 4.72 nM | 6.53 nM |  | 
6 | AAGGUGAGUCAAGGAUAUCCGGGCUGAAUGCCAGGAGAAGGUGACAUGAGGAUCACCCAUGUCUCUCCGAGCAUGGUAUUCUCA | 148 nM | 138 nM |  | 
7 | AUUUCGUUAGCAGGAUAUGGACAGGCCUGUCCGUAUUGAGUCAGUAACAUGAGGAUCACCCAUGUCCAGAAGGGCUCGAAGUUA | 8.15 nM | 15.8 nM |  | 
8 | CAGCCCUGAGGAUAUCCCUACUUGUACAUGAGGAUCACCCAUGUCCUCCUCCGGGCUUCGGGAGAAGGCAGGUCUC | 15.8 nM |  |  | 
9 | CUAUGCGGAAUAGGAUAUUCGUUCAUGAGGAUAGAAGAAGGGUUACAUGAGGAUCACCCAUGUAUGCACAUGAGGAUCCCUUAG | 252 nM | 228 nM |  | 
10 | CGUGCGUAUGUGAGGAUAUGCUGGUCCUUGGAUCGGCAGAAGGCACAUGAGGAUCACCCAUGUGGUGUCGUACU | 238 nM | 32.4 nM |  | 
11 | GCCUUAUCGGUCAGGAUAUACAUUUGUUAGUUGUUGUAGAAGGGACAUGAGGAUCACCCAUGUACAUUACAUUG | 22.4 nM | 40.3 nM |  | 
12 | GUGUUGUAUGUAGGAUAUGCAUACUGUUAGUAUGCAGAAGGACAUGAGGAUCACCCAUGUAUAUUAUUAUUAUAUAUCAUACAU | 21.1 nM | 36.8 nM |  | 
13 | UGGUAUUAGGGAGGAUAUGGGAAGAUACAUGAGGAUCACCCAUGUUUAAGAAUGCCGAGAGGCAACUAGAAGGCCCUAGUACCU |  |  | 500 nM | 20.3 nM
14 | GAUCAGCUUGUGAGGAUAUCCGGGCUUAAAGGCUAGGAGAAGGUACAUGAGGAUCACCCAUGUAGAGUCCUGGG | 73.8 nM | 111 nM |  | 
15 | CCAGCGUAUGUGAGGAUAUGCUGGUCCUUGGAUCAGCAGAAGGCACAUGAGGAUCACCCAUGUGAUAACGUUGG | 59.5 nM | 261 nM |  | 
16 | CUAAAUCAUGUAGGAUAUGGAUGGCGAAGCUACCCAGAAGGACAUGAGGAUCACCCAUGUCAGAACGUCUGCGUUCAGACGUUG | 35.7 nM | 217 nM |  | 
17 | UGUGCUGAAGGAUAUGCGUAAUCUCGGUGACGAGUAGAUCUACAUGAGGAUCACCCAUGUAGAAGGUCAGUACU | 17.8 nM | 18.9 nM |  | 
18 | AUCAGCUCGUCAGGAUAUACGUCACUGCGUCAGCAGUGUGGUAAGAUCACAUGAGGAUCACCCAUGUAGAAGGGACGAGUUGAU | 13.6 nM | 310 nM |  | 
19 | UACAAUGGAGGAUAUAUGGUCAUACACAUGAGGAUCACCCAUGUCGCGAGUCGUGUAUCCAUAGAAGGCUGUAGUG | 13.7 nM | 15.6 nM |  | 
20 | GGACGUCAGAUUAACAUGAGGAUCACCCAUGUCUUUUGACAUGAGGAUAUGGAAGGUAAUUCCUUCCAGAAGGCAUGGACGUCC |  |  | 1020 nM | 114 nM
21 | UAGUGAUUGCAAGGAUAUGCUAGUUUUUAUUUGUGUUUGAUAUCUAACAUGAGGAUCACCCAUGUGCAGAAGGUGCUUGAUUUG |  |  | 87.8 nM | 107 nM
22 | CUUUUGUGAGGAUAUUAGUAGUAAAUAAAUAAAAUUAUUACUGAGAAGGCACAUGAGGAUCACCCAUGUUCCUC | 32.5 nM | 405 nM |  | 
23 | UUGAUGUCAUCAGGAUAUAGUAUUUAAGACAUAUCUUCUUUCAAACAUGAGGAUCACCCAUGUCGCUAGAAGGGAUUAUUGAUU | 16.8 nM | 13 nM |  | 
24 | CUGAGCUGAGGAUAUACAUGAGGAUCACCCAUGUGAAGUAGCUUGCGUACAGGCAGAUGUAGAAGGCAGUUCGG | 39.1 nM | 179 nM |  | 

Row | Sequence | apparent Kd [1] | apparent Kd [2] | apparent Kd [3] | apparent Kd [4]
25 | CAUGUCCUCACAGGAUAUGCACCACUUUGUGGUGCAGAAGGGUGAAUACAUGAGGAUCACCCAUGUGGACAUGAUAUAUUUAAG |  |  | 1200 nM | 75.4 nM
26 | CUUUUGUGAGGAUAUCAGUAGUAAAUAAAUAAAAUAACUACUGAGAAGGCACAUGAGGAUCACCCAUGUUCCUC | 35.8 nM | 223 nM |  | 
27 | GGGUACAGCGGAGGAUAUCAUGUAAAUACAUGAGGAUCACCCAUGUCGAUGGAGACAUCGGAGAUUGAGAAGGCCGAUGUACCG |  |  | 173 nM | 9.99 nM
28 | GUGGCUAGUGCAGGAUAUUGGCGCGUGUAGUGUCGAGAAGGGCACAUGAGGAUCACCCAUGUGAUCAAUCACUGCUAAGGCCGC | 7.04 nM | 7.31 nM |  | 
29 | AAUAACAGAGGAUAUACUAUUUUAUGUGUUUGUUGUUUUAAACAUGAGGAUCACCCAUGUAGAAGGCUGAUUAA | 32.7 nM | 38.8 nM |  | 
30 | UGGUACUUGGGAGGAUAUGGGAAGAUACAUGAGGAUCACCCAUGUUUAAGAAUGCCGAGAGGCAACUAGAAGGCCCUAGUACCU |  |  | 493 nM | 20 nM
31 | AAUUCACAUGAGGAUCACCCAUGUCAGGAUAUGGUUUCACGUGUUUCGGUGCGUGAGGCCAGAAGGGACAGCUA | 58.4 nM | 87 nM |  | 
32 | AUCGUGCAGCUUUGCUGUACGAGUACAUGAGGAUCACCCAUGUAGGAUAUGGUACGCUUUGCGUGCUAGAAGGAUAUGCGAUUG | 43.8 nM | 46.1 nM |  | 
33 | UUAUUAUGUGUAGGAUAUGCAUAUUAUUAUUAUGCAGAAGGACAUGAGGAUCACCCAUGUAUAUUAUUAUUAUAUAUUAUAUGU | 21.1 nM | 44.2 nM |  | 
34 | GAUCGUUUAGAGGAUAUCGUGCUAAACAUUACAUGAGAAGGCUAGACAUGAGGAUCACCCAUGUAUGCUCGUGA | 15.5 nM | 17.1 nM |  | 
35 | CACCGUUAAGUAGGAUAUCGUACAUGAGGAUCACCCAUGUAAUAAAUGAGAAUUUCGGAUGUAUGCGAGAAGGACUAAAUCGGC | 49.3 nM | 43 nM |  | 
36 | AGUUUUUAUGUCAGGAUAUCAGUAGGUCUCCCGGAUGAGAAGGGACAUGAGGAUCACCCAUGUAACCAAAGAGC | 15.6 nM | 18.5 nM |  | 
37 | AAUAUUUAUUGAGGAUAUUCAUACACUGUAUACGGAGAAGGCAAUCAAUCAUGAGGACAUGAGGAUCACCCAUGUUGUGACCAU |  |  | 10.7 nM | 9.69 nM
38 | AUCCGGCGUGUAGGAUAUGGAUCCGAUUAGGAUCCAGAAGGACAUGAGGAUCACCCAUGUACAUGUAAACAGUCAUCACCGGAU | 6.59 nM | 14 nM |  | 
39 | GCUAGGAAUGUCAGGAUAUGCUGUACCUUGGUACAGCAGAAGGGACAUGAGGAUCACCCAUGUGCUAACCUAGC | 29.6 nM | 130 nM |  | 
40 | CGAUAACAUAGUUAUCCGUAGCGAACAUGAGGAUCACCCAUGUAGGAUAUGUUACUAAACUAGUAACAGAAGGACAUGAGUCUU | 34.9 nM | 263 nM |  | 
41 | GGUGGACAUGAGGAUCACCCAUGUGAGGAUAUCGGCUGGUACGUGUUGGCUGGCAUCUCGAGAAGGCACAUCGU | 56.2 nM | 135 nM |  | 
42 | GCAUGUAAGCAGAAGGGCAGAUAUUUUGAUACUGCAGGAUAUGCAGAAUCAUAUCCACAUGAUAACAUGAGGAUCACCCAUGUA | 32.3 nM | 29 nM |  | 
43 | AUGCAACAUGAGGAUCACCCAUGUGAGGAUAUCGUAUACUACUGUUGCAAUACUUAGACGAGAAGGCACACCGU | 166 nM | 174 nM |  | 
44 | GCGUUAAAGAUCCAUUUUUACAACAUGAGGAUCACCCAUGUGCAGGAUAUCGAAUGUUUUAUAUUCGAGAAGGGCAAUUUCCGC | 70.3 nM | 99.3 nM |  | 
45 | AGCAGAACGUCAGGAUAUGUGGGUACUUUAGUCACAUGAGGAUCACCCAUGUAGGACUGCGAUCAACAGAAGGGACAAUUAGCA |  |  | 279 nM | 16.2 nM
46 | GUGGUCAGACAUGAGGAUCACCCAUGUGGAAUAAAUAACGAACAGGAUAUGCAAUAUAGGAUAUAGUAGAAGGGUUGAUUGGUG |  |  | 104 nM | 138 nM
47 | GGUACUCAAAGAGUACCAAUACGAACAUGAGGAUCACCCAUGUAGGAUAUAAAACCGCCGGAGUAUUAGAAGGACAUGUGCCUA | 11.5 nM | 10.5 nM |  | 
48 | AACAGGACAGGAUAUACAUGAGGAUCACCCAUGUGAGAAUUAAGCAGCGUACCACACAGUAGAAGGGUCAUGGA | 46.7 nM | 40 nM |  | 
